# Results of several laboratories.
# Each line is one published result; the experiments were not run side by side. pIC50: −log10 of the molar value.
SMILES,target or system,test,test system,setting,quantity,result
CN1CCCCC1Cn1cc(C(=O)c2cc([N+](=O)[O-])ccc2I)c2ccccc21 (racemic),,,"mouse, plasma","intravenous, 25 mg/kg",MRT,54.7 min
Cc1cc(C)nc(Nc2ncc(C(=O)NCCc3c(C)[nH]c4ccccc34)cn2)c1,,metabolic stability,"male human, hepatocytes",1 µM,half-life,41 min
O=C1[O][Pt]2([NH][C@@H]3CCCC[C@H]3[NH]2)[O]C1=O (relative stereo),,,"cynomolgus monkey, plasma","intravenous, 2 mg/kg",AUC(0-t),9170 ng·h/mL
COC(=O)[C@@H]1[C@@H](c2ccccc2)[C@]2(c3ccc(OC)cc3)Oc3cc(OC)cc(OC)c3[C@@]23N=C(C)N[C@@]13O,HepG2,"cell growth or viability, MTT",,48 h,CC50,0.0105 µM
CCCCCCCCCCOc1cc2c(O)c(C(=O)OCC)cnc2cc1OCC,HepG2,cell growth or viability,,72 h,pIC50,< 4.00
CCC1(c2ccccc2)C(=O)NC(=O)NC1=O,HepG2,"cell growth or viability, ATP luminescence",,,CC50,> 1000 µM
O=C(c1ccc(-n2sc3ncccc3c2=O)cc1)N1CCOCC1,,metabolic stability,"human, liver microsomes",,half-life,> 120 min
N=c1c2c(-c3ccccc3)c(-c3ccccc3)n(Cc3ccccc3)c2ncn1[C@H]1CC[C@H](O)CC1,,,"male cynomolgus monkey, plasma","oral, 1 mg/kg, single dose",AUC(0-inf),27800 ng·h/mL
